BaF3 tox = parental Ba/F3 cell viability inhibition, counter-screen for JAK2V617F inhibitor project, murine pro-B, CellTiter-Glo luminescence. CellTiter-Glo ATP luminescence. inhibition, % at 5.6 µM. 220,000 compounds, 1.1% hits;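 active = inhibition above a per-campaign cutoff, the mean inhibition of all tested compounds plus 3 SD, cut at about 27% in these data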
Ba/F3 V617F tox = reduced viability of JAK2V617F-dependent Ba/F3 cells, primary screen, JAK2V617F inhibitor project, cell-based, Ba/F3 EpoR-JAK2V617F, luminescence. 220,000 compounds, 1.1% hits. inhibition, % at 5.6 µM. AID 1446, 2008. ATP luminescence;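 active = inhibition above the campaign mean plus 3 SD over all tested compounds, cut at about 24% in these data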;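 also: cytokine-independent growth of Ba/F3 cells driven by EpoR plus mutant JAK2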
IEC-6 cytotox = cytotoxicity in IEC-6 intestinal epithelial cells, primary screen, cytotoxicity control for KLF5 inhibitor project, cell-based, luminescence; IEC-6 cytotoxicity, luminescence viability; inhibition, % at 5 µM; 290,000 compounds, 0.78% hits; in the data active = inhibition above about 22%
APP transl inh = inhibitors of APP translation via 5'UTR reporter, primary screen, APP 5'UTR luciferase, SH-SY5Y cells; SH-SY5Y APP 5'UTR-luciferase reporter, luminescence; inhibition, % at 2 µM; 190,000 compounds, 0.82% hits; AID 1285, 2008;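 active = inhibition above a set limit, derived from the sample mean plus 3 SD, cut at about 45% in these data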
bCat nuc transl = modulators of beta-catenin nuclear translocation, primary screen, imaging, HeLa cells, immunofluorescence, high-content. nuclear translocation activity, % at 5 µM. 190,000 compounds, 0.3% hits. AID 1665, 2009;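 active = nuclear translocation activity above 50% at 5 µM, with a well cell count of 50 or more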;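 also: per-cell ratio of nuclear to cytoplasmic median beta-catenin stain intensity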
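Assay system: human HeLa cells, native beta-catenin; doses: 5 µM primary, 0.02–20 µM confirmation; incubation: compound treatment 24 h, 37°C, 5% CO2; technique: fluorescence imaging of beta-catenin antibody stain plus DAPI; measure: % activation, nuclear-to-cytoplasmic median beta-catenin signal ratio per cell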
MT stabilize HCS = microtubule stabilizers in HeLa cells, primary screen, imaging, high-content imaging. HeLa tubulin immunostaining HCS, 24 h; share of cells brighter than vehicle mean+2SD. % tubulin-high responders, % at 10 µM. 200,000 compounds, 0.83% hits. AID 2205, 2009;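 active = plate Z-score above 3 for both tubulin-high and condensed-nucleus cell shares, with cell loss under 80%, at 10 µM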;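 also: anti alpha tubulin signal scored within the nucleus-defined area of each cell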
Hits are given with their value; – = inactive; · = no result given. Sampled rows, rich in hits. Any-hit rate of the full collection: about 2.2%.

SMILES	BaF3 tox	Ba/F3 V617F tox	IEC-6 cytotox	APP transl inh	bCat nuc transl	MT stabilize HCS
CCCNC(=O)NC(=O)COC(=O)c1ccc(S(=O)(=O)N(C)c2ccccc2OC)cc1	–	–	–	–	–	15
O=C(/C=C\c1ccco1)Nc1nc(-c2ccccc2)cs1	–	–	–	·	–	–
Cc1ccc(C)c(S(=O)(=O)N2CCCOC2CNC(=O)C(=O)NC2CC2)c1 (centres undefined)	·	·	–	·	·	·
COc1cc(C(=O)c2nccc3cc(OC)c(OC)cc23)c([N+](=O)[O-])cc1OC	–	–	–	–	–	–
O=C(Nc1cccnc1)c1ccc(Cl)c(S(=O)(=O)N2CCCCCC2)c1	–	–	–	–	–	–
C=CCNc1nc2c(c(=O)n(C)c(=O)n2C)n1Cc1ccc(F)cc1	40	40	–	–	–	–
O=C(N/C(=C\c1ccco1)C(=O)N1CCCC(CO)C1)c1ccccc1 (centres undefined)	·	·	–	·	·	·
O=C(NNc1c2ccccc2nc2ccccc12)c1ccccc1O	–	–	–	–	–	–
CC1C(=O)N2CCCc3cc(S(=O)(=O)N(C)CCC#N)cc1c32 (centres undefined)	·	·	–	·	·	·
O=C(NC1CCC(O)CC1)c1cccc2cccnc12 (centres undefined)	·	·	–	·	·	·
COc1ccc(CN2CCNC(=O)C2CC(=O)NCC2CCOCC2)c(F)c1 (centres undefined)	·	·	–	·	·	·
O=C(NCCc1ccco1)C(=O)NCC1OCCCN1S(=O)(=O)c1ccc(F)cc1 (centres undefined)	·	·	–	·	·	·
CC(C)OCCCNc1ncnc2c1[nH]c1ccccc12	52	40	–	–	–	–
Cc1cc(C(=O)COc2cccnc2[N+](=O)[O-])c(C)n1Cc1cccs1	–	–	–	–	–	–
CC1(C)CC(=O)C=C(Nc2ccc(C(=O)O)c(O)c2)C1	·	·	–	·	·	·
COc1ccccc1N1CCN(c2ccc([N+](=O)[O-])cc2Cl)CC1	–	–	–	–	–	21
Cc1cccc(C)c1N(C(=O)c1ccco1)C(C(=O)NC1CCCC1)c1ccncc1 (centres undefined)	·	·	–	·	·	·
CCCc1ccc(-c2cc(C(=O)N/N=C/c3ccc([N+](=O)[O-])o3)c3ccccc3n2)cc1	–	–	–	–	229	35
COc1ccc(N2C(N)=NC(N)=NC23CCCC3)cc1	64	57	–	–	–	–
COc1cccc(CCNC(=O)CCCC(=O)c2ccccc2)c1	·	·	–	·	·	·
CCOC(=O)C1=c2s/c(=C\c3ccncc3)c(=O)n2C(N)=C(C(=O)OC)C1c1ccncc1 (centres undefined)	–	–	–	–	–	–
Cc1ccc(C)c(NC(=S)NC23CN4CN(CN(C4)C2)C3)c1	–	–	–	–	·	–
COc1cccc(C2=NOC(C(=O)NCc3ccco3)C2)c1 (centres undefined)	–	–	–	–	·	–
O=C(CSCc1ccc([N+](=O)[O-])cc1)N/N=C/c1ccncc1	84	–	–	–	–	–
O=C(CSc1nccc(=O)[nH]1)Nc1cccc2ccccc12	·	·	–	·	·	·
SMILES	BaF3 tox	Ba/F3 V617F tox	IEC-6 cytotox	APP transl inh	bCat nuc transl	MT stabilize HCS
Nc1nccc(-c2nn(-c3ccc(Cl)cc3)ccc2=O)n1	–	–	–	·	–	·
O=C(NCc1cccs1)C1CC(c2ccc(Cl)c(Cl)c2)=NO1 (centres undefined)	–	–	–	–	62	–
CC1(C)Cc2nc(-c3ccccc3)nc(SCC(O)CO)c2CO1 (centres undefined)	61.5	–	–	·	–	·
CC(C)c1nnc(NC(=O)c2nc(S(=O)(=O)Cc3ccc(F)cc3)ncc2Cl)s1	·	·	–	·	·	·
N#Cc1ccc(/C=N/NC(=O)c2cc(-c3cccs3)nc3ccccc23)cc1	–	–	–	–	116	17
COC(=O)c1ccc(COc2ccccc2/C=N/NS(=O)(=O)c2ccccc2)cc1	–	–	–	–	–	23
N#Cc1c(N2CCCC2)ccc(Br)c1Cl	38.9	–	–	·	–	·
N#Cc1ccccc1S(=O)(=O)N1CCN(C(=O)C2CCCC2)CC1	·	·	–	·	·	·
Cc1ccc(NC(=S)NCCN(C2CCCCC2)C2CCCC2)cc1	–	–	–	–	–	–
Cc1cccc2cc(-c3ccccc3)c(-c3ccccc3)c[n+]12	72	90	–	–	–	–
O=C(N/N=C/c1cccs1)C1COc2ccccc2O1 (centres undefined)	–	–	–	–	–	40
CCOC(=O)c1c(NC(=O)CSc2ncccn2)sc2c1CCN(Cc1ccccc1)C2	39	–	–	–	–	–
COc1cc(C2C(C#N)=C(N)Oc3cc(N(C)C)ccc32)cc2c1OCO2 (centres undefined)	–	–	–	97	80	14
COc1ccc(C[C@H]2COC(=O)[C@@H]2Cc2ccc(OC3OC(CO)C(O)C(O)C3O)c(OC)c2)cc1OC (some centres undefined)	41	–	–	–	·	–
CC(C)(C)c1ccc(Cn2cnc(-c3ccc([N+](=O)[O-])cc3)c2)cc1	39	–	–	–	–	–
C=CCNC(=S)N/N=C(\C)c1ccccn1	91	98	91	93	·	–
O=C(Nc1ccnn1C1CCN(C(=O)Cc2ccccc2F)CC1)C1CC1	·	·	–	·	·	·
CCOc1cc(/C=C2/C(=O)ON=C2C)ccc1O	·	·	–	·	·	·
CCCNC(=O)NC(=O)CN1CCCC1c1ccc2c(c1)OCCO2 (centres undefined)	·	·	–	·	·	·
O=C(CN(Cc1ccc(F)cc1)C(=O)CNS(=O)(=O)c1ccc(Cl)cc1)NCC1CCCO1 (centres undefined)	·	·	–	·	·	·
COc1ccc(C2=NOC(C(=O)NCc3ccccc3)C2)cc1 (centres undefined)	–	–	27	–	154	–
O=C(NCC1CCCO1)c1ccc(Cl)c(S(=O)(=O)N2CCCCC2)c1 (centres undefined)	·	·	–	·	·	·
CC1(C)C(=O)Nc2ccccc2N1C(=O)Cn1ncc(Cl)c(Cl)c1=O	31	–	–	·	–	·
Cc1ccc(S(=O)(=O)NCc2ccncc2)cc1C	75	48	–	–	–	–
Cc1ccc(NC(=O)c2cccs2)cc1	–	–	–	–	·	–
SMILES	BaF3 tox	Ba/F3 V617F tox	IEC-6 cytotox	APP transl inh	bCat nuc transl	MT stabilize HCS
O=C(CC1(O)C(=O)N(Cc2cccc3ccccc23)c2ccccc21)c1cccnc1 (centres undefined)	54.3	68.1	–	55.8	–	–
CCN(CC)S(=O)(=O)c1ccc(N/N=C/c2cc(OC)ccc2O)nc1	54	82	–	74	–	–
CC1CN(C(=O)CCC(=O)NCc2ccc(Cl)cc2)c2ccccc2O1 (centres undefined)	·	·	–	·	·	·
Cc1ccccc1NC(=O)Cc1nnc(SCC(=O)NC2=NCCS2)n1C	·	·	–	·	·	·
Cn1c(-c2ccc(F)cc2)cnc1NCc1cccc(F)c1	–	–	–	–	–	15
CCOC(=O)c1c(C)[nH]c(C(=O)N/N=C\c2ccccc2Cl)c1C	–	–	–	–	–	23
Cc1ccc(N=Nc2c(N)nn(-c3ccccc3)c2N)cc1	35.5	46.8	24.6	–	–	10.3
COC1CCCN(Cc2cn(C)nc2-c2ccc(Oc3ccccc3)cc2)C1 (centres undefined)	–	–	–	–	–	–
